Results published in PMC7888481 (Journal of natural products, 2020).
pIC50: −log10 of the molar value. “Also recorded” adds a separate entry of the source.

Assays:
Human FAAH = settings: read-out: Human FAAH IC50; literature values ref 27; cited from earlier work
[1] = Pharmacokinetics after oral administration in rats; type: in vivo; settings: rat, 100 mg/kg oral
How it was run: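 Male Sprague-Dawley rats, 8 weeks old, 250–300 g, n=4/group. Test compound given once at 100 mg/kg in 100% NEOBEE 1053 by oral gavage. Each sample added to 100 μL water with 0.1% EDTA, vortexed, stored at −80 °C, then processed and quantified by a previously reported method.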

CB1 receptor = settings: cited from earlier work
[2] = system: LPS-induced inflammatory pain; experiment: LPS-induced inflammatory pain model; type: in vivo; settings: rat, 100 mg/kg oral, LPS intraplantar, 6-h time-course, n=4/group
recombinant human sEH = target: T1, recombinant human sEH (Homo sapiens, UniProt P34913); experiment: sEH inhibition assay; type: biochemical
T1 sequence (P34913 1-555): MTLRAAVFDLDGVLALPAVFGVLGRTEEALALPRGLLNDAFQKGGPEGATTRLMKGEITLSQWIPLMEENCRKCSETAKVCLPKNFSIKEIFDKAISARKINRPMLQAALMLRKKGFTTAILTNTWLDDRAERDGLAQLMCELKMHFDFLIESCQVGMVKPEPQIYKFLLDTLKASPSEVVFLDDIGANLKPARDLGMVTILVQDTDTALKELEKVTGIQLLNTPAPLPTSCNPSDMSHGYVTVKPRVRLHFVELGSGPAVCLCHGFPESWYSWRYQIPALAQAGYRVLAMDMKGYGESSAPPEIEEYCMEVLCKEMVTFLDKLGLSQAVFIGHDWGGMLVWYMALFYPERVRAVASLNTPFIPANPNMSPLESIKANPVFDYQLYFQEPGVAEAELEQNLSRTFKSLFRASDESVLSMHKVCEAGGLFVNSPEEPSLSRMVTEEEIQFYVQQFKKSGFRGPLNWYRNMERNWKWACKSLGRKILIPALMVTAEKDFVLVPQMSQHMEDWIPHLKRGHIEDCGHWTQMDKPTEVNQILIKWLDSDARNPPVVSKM
How it was run: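 Fluorescence assay on recombinant human sEH, test compound in serial dilution. Substrate MNPC at 5 μM final is hydrolysed to fluorescent 6-methoxynaphthaldehyde, read at λex 330 nm and λem 465 nm. IC50 determined in triplicate and the mean reported. Reference inhibitor t-TUCB run in parallel to validate the assay.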

SMILES | pIC50 (Human FAAH) | further results
CCCCCCCCCCCCCCCC(=O)NCc1ccccc1 [Compound 1, N-benzylpalmitamide] | < 4.00 | –
CCCCCCCCCCCCCCCCCC(=O)NCc1ccccc1 [Compound 2, N-Benzyloctadecanamide] | < 4.00 | –
CCCCCCCC/C=C\CCCCCCCC(=O)NCc1ccccc1 [Compound 3, N-Benzyloctadec-9Z-enamide] | 4.78 | –
CCCCC/C=C\C/C=C\CCCCCCCC(=O)NCc1ccccc1 [Compound 4, N-Benzyloctadeca-9Z,12Z-dienamide] | 4.97 | time at which concentration peaked in the blood [1]: ≤ 3 h; binding to the CB1 receptor (CB1 receptor): selectively bind; paw withdrawal thresholds (pain relief) relative to vehicle control ([2]; 100 mg/kg): significantly increased; also recorded: efficacious
CC/C=C\C/C=C\C/C=C\CCCCCCCC(=O)NCc1ccccc1 [Compound 5, N-Benzyloctadeca-9Z,12Z,15Z-trienamide] | 4.38 | paw withdrawal thresholds (pain relief) relative to vehicle control [2]: not significant
CCCCCCCC/C=C\CCCCCCCC(=O)NCc1cccc(OC)c1 [Compound 10, N-(3-Methoxybenzyl)octadec-9Z-enamide] | 4.96 | –
CCCCC/C=C\C/C=C\CCCCCCCC(=O)NCc1cccc(OC)c1 [Compound 11, N-(3-Methoxybenzyl)octadeca-9Z,12Z-dienamide] | 4.99 | –
CC/C=C\C/C=C\C/C=C\CCCCCCCC(=O)NCc1cccc(OC)c1 [Compound 12, N-(3-Methoxybenzyl)octadeca-9Z,12Z,15Z-trienamide] | 4.86 | –
CCCCC/C=C\C/C=C\CCCCCCCC(=O)NCCc1ccccc1 [Compound 18, N-Phenethyloctadeca-9Z,12Z-dienamide] | – | pIC50 (recombinant human sEH): 7.55
